Screening results: PubChem, several laboratories
WT yeast gro inh – growth inhibition of WT strain, primary screen, mitochondrial fusion inhibitor project, WT and mutant strains, chemical genetic. 2.1% of 190,000 active. mitochondrial fusion phenotypic screen. inhibition, % at 10 µM; in the data active means inhibition above about 58%; tested in S. cerevisiae
Yeast life ext – compounds extending yeast replicative lifespan, primary screen, S. cerevisiae, OD615; S. cerevisiae growth with nicotinamide; deaD strain in restrictive glucose medium; inhibition of the nicotinamide effect, % at 10 µM; 0.68% of 130,000 active; AID 775, 2007;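 active means inhibition above a set limit, placed 3 SD over the median of all compounds, cut at about 26% in these data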
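Measured by: optical density (absorbance) at 615 nm; System: modified budding yeast, DeaD strain; Medium: restrictive CSMM-D dextrose medium; Timing: 4 h preincubation then 48 h treatment at 30 °C.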
DAT uptake mod – changed hDAT dopamine uptake under cocaine IC80, either direction, primary screen, cocaine antagonist project, cell-based, LLC-PK1 hDAT, [14C]-dopamine uptake, MLSMR; Sodium-dependent dopamine transporter (Homo sapiens), Q01959; LLC-PK1 hDAT cells, [14C]-dopamine uptake with cocaine IC80; actives deviate in either direction; B-score at 10 µM; 1.3% of 110,000 active; AID 449768, 2010;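 active means Z score or B-score, a plate-position-corrected score, falls beyond the plate's 99.7% confidence bounds, in either direction; inactive means both scores lie inside the 99.7% bounds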
Target sequence (Q01959 whole entry, looked up): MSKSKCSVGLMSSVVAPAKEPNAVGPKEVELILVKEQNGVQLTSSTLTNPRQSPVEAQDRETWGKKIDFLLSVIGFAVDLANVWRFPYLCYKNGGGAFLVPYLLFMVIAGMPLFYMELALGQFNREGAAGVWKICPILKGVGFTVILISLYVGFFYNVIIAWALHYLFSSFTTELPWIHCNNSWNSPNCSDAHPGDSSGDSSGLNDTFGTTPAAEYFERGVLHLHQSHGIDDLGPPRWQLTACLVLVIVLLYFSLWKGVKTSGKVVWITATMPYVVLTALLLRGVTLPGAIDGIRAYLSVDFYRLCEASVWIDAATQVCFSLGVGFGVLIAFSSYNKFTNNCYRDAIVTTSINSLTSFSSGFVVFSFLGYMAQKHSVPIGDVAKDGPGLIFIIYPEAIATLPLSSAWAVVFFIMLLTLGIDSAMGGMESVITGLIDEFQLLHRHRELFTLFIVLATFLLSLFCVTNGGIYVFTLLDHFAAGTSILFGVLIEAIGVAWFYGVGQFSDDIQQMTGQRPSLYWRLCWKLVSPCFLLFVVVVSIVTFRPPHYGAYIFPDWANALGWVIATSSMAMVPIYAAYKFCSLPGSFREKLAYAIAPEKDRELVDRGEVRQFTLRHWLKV
Measles CPE – compounds protecting cells from measles virus cytopathic effect, primary screen, measles RdRp inhibitor project, single point, MLSMR library, absorbance; Measles virus-infected cells, CPE protection; 1.5% of 140,000 active; protection (pct of control), % at 4 µM; AID 841, 2007; in the data active means protection mostly above about 24%, no sharp cut-off; inactive means mostly below about 26%
BB579 growth dn – growth inhibitors of yeast BB579 in restrictive medium, primary screen, yeast lifespan-shortening project, S. cerevisiae. OD615, 48 h. inhibition, % at 10 µM. 0.51% of 140,000 active;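 active means inhibition above a set limit, 3 SD over the mean compound inhibition, cut at about 44% in these data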
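Test system: Saccharomyces cerevisiae DeaD strain BB579, replicative lifespan model yeast | Buffer or medium: Restrictive CSMM-D medium | Doses: One dose, 10 µM compound with 0.25% DMSO | Incubation: 48 h exposure, 30 °C | Detection: Culture absorbance at 615 nm | Control set: Amphotericin B at 10 µg/mL as positive control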
RAM inhibit – inhibitors of the yeast RAM network, primary screen, dse1pr::URA3 reporter, 5-FOA selection; S. cerevisiae dse1pr::URA3 reporter, 5-FOA growth OD615, 2 d; analog-sensitive cbk1-as2 kinase mutant strain; inhibition, % at 50 µM; 1.8% of 190,000 active; AID 868, 2007;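 active means inhibition above a set limit, 3 SD over mean compound inhibition, cut at about 8.4% in these data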;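 further: inhibition rescues growth on 5-FOA so higher OD means more RAM inhibition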
Each line names hits and unclear results; the compound was inactive in the other large screens. Rows were chosen to be rich in hits. Some 6.1% of all compounds tested hit in one or more screens of this group.

CCOC(=O)C1CCN(C(=O)C(CC)c2ccccc2)CC1 (stereo unspecified)	none (no result: Yeast life ext, DAT uptake mod, Measles CPE, BB579 growth dn)
CC(=O)Nc1ccc(/C=N/Nc2nc3ccccc3[nH]2)cc1	none (no result: DAT uptake mod)
CN(c1ccc(C(=O)NCCSC(C)(C)C)cc1)S(=O)(=O)c1ccccc1	none (no result: Yeast life ext, DAT uptake mod, Measles CPE, BB579 growth dn)
COCCNC(=S)Nc1cccc2cnccc12	none (no result: Yeast life ext, DAT uptake mod, Measles CPE, BB579 growth dn)
Cc1ccc(C2=NN=C(NC(=O)C(F)(F)F)SC2)cc1	none (no result: Yeast life ext, DAT uptake mod, Measles CPE, BB579 growth dn)
Cc1ccc(-c2c(C)n([O-])c3c([n+]2=O)CCCC3)o1	none
COc1ccc(N2CC(C(=O)N/N=C/c3c[nH]c4ccccc34)CC2=O)cc1 (stereo unspecified)	none (no result: Yeast life ext, DAT uptake mod, Measles CPE, BB579 growth dn)
CCCCCCS(=O)Cc1ccccc1 (stereo unspecified)	Measles CPE 35
COc1ccc2c(c1OC)C(=O)OC2CC(=O)O (stereo unspecified)	none
Cc1ccc2nc(NC(=O)C3CCCN(S(=O)(=O)c4cccc5nsnc45)C3)sc2c1 (stereo unspecified)	WT yeast gro inh 64.6
CCCCC1C(=O)CC[C@H]2[C@@H]1CC(=O)[C@@H]2C/C=C\CCCC(=O)O (stereo partly specified)	Yeast life ext 50.0
CN(C)S(=O)(=O)c1ccc(C(=O)Nc2cc(S(=O)(=O)Nc3ccccc3Cl)ccc2N2CCCCC2)cc1	RAM inhibit 8.6 (no result: DAT uptake mod)
CCCCNC(=O)/C(C#N)=c1\s/c(=C\c2ccccc2OC(F)F)c(=O)n1CCCOC	RAM inhibit 9.2 (no result: DAT uptake mod)
CCCCn1ccnc1C(=O)c1cccc(S(=O)(=O)N2CC(C)CC(C)C2)c1 (stereo unspecified)	RAM inhibit 8.7
S=C(NCCSCc1c(Cl)cccc1Cl)Nc1ccccc1	WT yeast gro inh 81.6
Cc1ccc(COC(=O)c2nn(-c3ccccc3)nc2N)cc1	none (no result: Yeast life ext, DAT uptake mod, Measles CPE, BB579 growth dn)
COc1ccc(Nc2nc(NCCO)nc(OC)n2)cc1	none
Cc1ccccc1OCCSCc1nc2ccccc2[nH]1	WT yeast gro inh 74.6 (no result: DAT uptake mod)
Cc1cc(NC(=O)c2ccc3nc(C)sc3c2)no1	Measles CPE 60
Cc1cc(Oc2ccccc2)nc(-c2ccccc2)n1	none
c1ccc(-c2nc(CSc3n[nH]c(-c4cccs4)n3)cs2)cc1	DAT uptake mod 4.11
COc1ccc(C(C)(C)C)cc1S(=O)(=O)n1ccnc1C	none (no result: Yeast life ext, DAT uptake mod, Measles CPE, BB579 growth dn)
CCCCCCSc1nc(O)c(C2OC(=O)c3c2ccc(OC)c3OC)c(=O)n1-c1ccccc1 (stereo unspecified)	RAM inhibit 8.6
COc1ccc([N+](=O)[O-])cc1NC(=O)CSc1ccccc1	Measles CPE 66.2
COc1cccc(-c2nc(N3CCCCC3C)c3ccccc3n2)c1O (stereo unspecified)	WT yeast gro inh 64
COCCNC(=O)/C(C#N)=c1\s/c(=C\c2ccccc2OC(F)F)c(=O)n1Cc1ccccc1	none (no result: Yeast life ext, DAT uptake mod, Measles CPE, BB579 growth dn)
CC(C)Cn1c(/C=N/Nc2nc3ccccc3[nH]2)nc2ccccc21	WT yeast gro inh 60 (no result: DAT uptake mod, Measles CPE)
NC(=O)CC(NC(=O)Cc1ccc(Br)cc1)c1ccc(NCc2ccc(F)c(F)c2)c([N+](=O)[O-])c1 (stereo unspecified)	none (no result: WT yeast gro inh, Yeast life ext, Measles CPE, BB579 growth dn, RAM inhibit)
Clc1ccc(Oc2cccc(/C=N/n3cnnc3)c2)cc1	WT yeast gro inh 68
Cc1cc(C(=O)Nn2c(-c3ccc(Br)cc3)nc3ccccc3c2=O)ccc1[N+](=O)[O-]	WT yeast gro inh 68 (no result: DAT uptake mod)
COc1ccc(CCNC(=S)Nc2cc(C)cc(C)c2)cc1	WT yeast gro inh 59.0
O=C(O)c1cc(-c2ccc(/C=N/Nc3ccc(Cl)cc3)o2)ccc1Cl	WT yeast gro inh 62, BB579 growth dn 95
Cc1ccccc1Nc1c(-c2ccccn2)nc2ccccn12	WT yeast gro inh 64 (no result: Yeast life ext, DAT uptake mod, Measles CPE, BB579 growth dn)
Cc1ccc(-c2nnc(N3CC(C)OC(C)C3)c3ccccc23)cc1 (stereo unspecified)	none (no result: Yeast life ext, DAT uptake mod, Measles CPE, BB579 growth dn)
CCN(CC)Cc1c(NC(=O)c2ccccc2)sc(C)c1C	none (no result: Yeast life ext, DAT uptake mod, Measles CPE, BB579 growth dn)
COc1cc(C(=O)N/N=C/c2sc(N3CCOCC3)nc2-c2ccccc2)cc(OC)c1OC	none (no result: Yeast life ext, DAT uptake mod, Measles CPE, BB579 growth dn)
CCCc1nnc(NC(=O)CCC(=O)N2CCN(CCn3c(C)ccc3C)CC2)s1	Measles CPE 31
COC(=O)c1ccccc1NC(=O)CNC(=O)c1ccc(OC)c(OC)c1	none (no result: Yeast life ext, DAT uptake mod, Measles CPE, BB579 growth dn)
CC(C)C(NS(=O)(=O)c1cccc2nsnc12)C(=O)Nc1nc2ccc(Cl)cc2s1 (stereo unspecified)	WT yeast gro inh 61.6 (no result: DAT uptake mod)
CC(=O)Nc1ccc(S(=O)(=O)N[C@@H](C)C(=O)OCc2ccc(Cl)cc2)cc1	none (no result: DAT uptake mod)
CCOC(=O)c1cccc(N2C(=O)c3ccccc3S2(=O)=O)c1	none (no result: DAT uptake mod)
N#C/C(=C/c1cc(Br)cs1)C(=O)NCC1CCCO1 (stereo unspecified)	Measles CPE 36.9
CC(=O)c1c(C)oc2ccc(N(C(C)=O)S(=O)(=O)c3cccc([N+](=O)[O-])c3)cc12	none (no result: Yeast life ext, DAT uptake mod, Measles CPE, BB579 growth dn)
COc1cccc(CC(=O)Nc2ccc3nc(C)sc3c2)c1	WT yeast gro inh 64, BB579 growth dn 79 (no result: DAT uptake mod)
COc1ccc(-n2c(-c3ccc(Br)cc3)nc(=S)c3c2CCCC3)cc1	WT yeast gro inh 62.9 (no result: DAT uptake mod)
O=C(OCC#Cc1c(COC(=O)c2ccccc2)nnn1Cc1ccccc1)c1ccccc1	none (no result: WT yeast gro inh, Yeast life ext, Measles CPE, BB579 growth dn, RAM inhibit)
CCOC(=O)Cc1csc(SC(C)C(=O)Nc2ccc(NC(C)=O)cc2)n1 (stereo unspecified)	none
Cc1ccc(C(=O)Oc2ccc(Cl)c3cccnc23)cc1[N+](=O)[O-]	BB579 growth dn 68 (no result: DAT uptake mod)
S=C(NCCc1ccccc1)N/N=C/C1CCCCC1	WT yeast gro inh 72.0 (no result: Yeast life ext, DAT uptake mod, Measles CPE, BB579 growth dn)
COc1ccc(CN2CCNC(=O)C2CC(=O)NCCc2c[nH]c3ccccc23)c(OC)c1 (stereo unspecified)	none (no result: Yeast life ext, DAT uptake mod, Measles CPE, BB579 growth dn)
Cc1nc2ccc(NC(=O)c3nn(CC(C)C)c(=O)c4ccccc34)cc2s1	WT yeast gro inh 64 (no result: DAT uptake mod)
O=S(=O)(NCC(Nc1ccc(Cl)cc1)c1ccccc1)c1ccccc1 (stereo unspecified)	WT yeast gro inh 83 (no result: DAT uptake mod)
